Results published in ChEMBL document CHEMBL1221342, “Synthesis and in vitro antitumor activity of new 4,5-dihydropyrazole derivatives” (Bioorg Med Chem, 2010).

System: not listed separately
Assay: Inhibition of tubulin polymerization
Details: not given
Outline: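 Tubulin (3 mg/mL HTS) in G-PEM buffer plus 5% glycerol, prepared at 4 °C, incubated at 37 °C with or without compound. Polymerization followed by A340 over 60 min. Polymer taken as the AUC, with untreated control AUC set to 100%. IC50 derived by non-linear regression.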

Going from `CCN(CC)c1ccc(C2CC(c3cc(OC)c(OC)c(OC)c3)=NN2)cc1` (configuration not stated) to `COc1cc(C2CC(c3cccc(Br)c3)=NN2C(C)=O)cc(OC)c1OC` (configuration not stated), the IC50 falls from > 10 µM to 5.16 µM. The second is the more potent here.

System: M14
Assay: Growth inhibition of human M14 cells after 48 hrs by SRB assay
Assay type: functional
Details: M14, 48 h
Outline: (§1)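 NCI 60-cell-line screen. Cells grown in RPMI1640 with 5% fetal calf serum and 2 mM L-glutamine, with inoculum density set by cell line. Preincubated 24 h, then given compound in DMSO at 10^-4 to 10^-8 M (five 10-fold steps) for 48 h continuous exposure. Growth measured by SRB protein assay. GI50, TGI and LC50 reported as –log molar.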

With `COc1cc(C2CC(c3cccc(Br)c3)=NN2C(C)=O)cc(OC)c1OC` (configuration not stated) the GI50 was 0.631 µM.

Same assay, conditions: M14, 48 h, read-out: pTGI (converted)

Compound `COc1cc(C2CC(c3cccc(Br)c3)=NN2C(C)=O)cc(OC)c1OC` (configuration not stated) has a TGI of 63.1 µM.

System: SK-MEL-2
Assay: Growth inhibition of human SK-MEL-2 cells after 48 hrs by SRB assay
Assay type: functional
Details: SK-MEL-2, 48 h
Outline: as §1

First: CCN(CC)c1ccc(C2CC(c3cc(OC)c(OC)c(OC)c3)=NN2)cc1 (configuration not stated)
Second: COc1cc(C2CC(c3cccc(Br)c3)=NN2C(C)=O)cc(OC)c1OC (configuration not stated)
The GI50 of the first is 13-fold lower: 1.58 µM for the first, 20 µM for the second.

Same assay, conditions: SK-MEL-2, 48 h, read-out: pTGI (converted)

Going from `CCN(CC)c1ccc(C2CC(c3cc(OC)c(OC)c(OC)c3)=NN2)cc1` (configuration not stated) to `COc1cc(C2CC(c3cccc(Br)c3)=NN2C(C)=O)cc(OC)c1OC` (configuration not stated), the TGI falls from > 100 µM to 79.4 µM.

System: SNB-75
Assay: Growth inhibition of human SNB75 cells after 48 hrs by SRB assay
Assay type: functional
Details: SNB-75, 48 h
Outline: as §1

Compared with `CCN(CC)c1ccc(C2CC(c3cc(OC)c(OC)c(OC)c3)=NN2)cc1` (configuration not stated), `COc1cc(C2CC(c3cccc(Br)c3)=NN2C(C)=O)cc(OC)c1OC` (configuration not stated) is 2-fold higher in GI50: 0.2 µM for the first, 0.398 µM for the second.

Same assay, conditions: SNB-75, 48 h, read-out: pTGI (converted)

Compared with `CCN(CC)c1ccc(C2CC(c3cc(OC)c(OC)c(OC)c3)=NN2)cc1` (configuration not stated), `COc1cc(C2CC(c3cccc(Br)c3)=NN2C(C)=O)cc(OC)c1OC` (configuration not stated) is higher in TGI: 0.631 µM for the first, > 100 µM for the second.

System: NCI-H322M
Assay: Growth inhibition of human NCI-H322M cells after 48 hrs by SRB assay
Assay type: functional
Details: not given
Outline: as §1

First: CCN(CC)c1ccc(C2CC(c3cc(OC)c(OC)c(OC)c3)=NN2)cc1 (configuration not stated)
Second: COc1cc(C2CC(c3cccc(Br)c3)=NN2C(C)=O)cc(OC)c1OC (configuration not stated)
The GI50 of the first is higher: > 100 µM for the first, 0.501 µM for the second.

Same assay, conditions: read-out: pTGI (converted)

`CCN(CC)c1ccc(C2CC(c3cc(OC)c(OC)c(OC)c3)=NN2)cc1` (configuration not stated) and `COc1cc(C2CC(c3cccc(Br)c3)=NN2C(C)=O)cc(OC)c1OC` (configuration not stated) cannot be ordered by TGI: > 100 µM for the first, > 100 µM for the second.

System: SR
Assay: Growth inhibition of human SR cells after 48 hrs by SRB assay
Assay type: functional
Details: not given
Outline: as §1

Going from `CCN(CC)c1ccc(C2CC(c3cc(OC)c(OC)c(OC)c3)=NN2)cc1` (configuration not stated) to `COc1cc(C2CC(c3cccc(Br)c3)=NN2C(C)=O)cc(OC)c1OC` (configuration not stated), the GI50 falls from 0.251 µM to 0.0398 µM (6.3-fold).

Same assay, conditions: read-out: pTGI (converted)

Compared with `CCN(CC)c1ccc(C2CC(c3cc(OC)c(OC)c(OC)c3)=NN2)cc1` (configuration not stated), `COc1cc(C2CC(c3cccc(Br)c3)=NN2C(C)=O)cc(OC)c1OC` (configuration not stated) is higher in TGI: 1 µM for the first, > 100 µM for the second.

System: HCT-15
Assay: Growth inhibition of human HCT15 cells after 48 hrs by SRB assay
Assay type: functional
Details: HCT-15, 48 h
Outline: as §1

Compared with `CCN(CC)c1ccc(C2CC(c3cc(OC)c(OC)c(OC)c3)=NN2)cc1` (configuration not stated), `COc1cc(C2CC(c3cccc(Br)c3)=NN2C(C)=O)cc(OC)c1OC` (configuration not stated) is 2-fold lower in GI50: 0.631 µM for the first, 0.316 µM for the second.

Same assay, conditions: HCT-15, 48 h, read-out: pTGI (converted)

Going from `CCN(CC)c1ccc(C2CC(c3cc(OC)c(OC)c(OC)c3)=NN2)cc1` (configuration not stated) to `COc1cc(C2CC(c3cccc(Br)c3)=NN2C(C)=O)cc(OC)c1OC` (configuration not stated), the TGI falls from > 100 µM to 31.6 µM.

System: SW-620
Assay: Growth inhibition of human SW620 cells after 48 hrs by SRB assay
Assay type: functional
Details: SW-620, 48 h
Outline: as §1

`CCN(CC)c1ccc(C2CC(c3cc(OC)c(OC)c(OC)c3)=NN2)cc1` (configuration not stated) and `COc1cc(C2CC(c3cccc(Br)c3)=NN2C(C)=O)cc(OC)c1OC` (configuration not stated) are within 1.5-fold of each other in GI50: 0.398 µM for the first, 0.316 µM for the second.

Same assay, conditions: SW-620, 48 h, read-out: pTGI (converted)

`CCN(CC)c1ccc(C2CC(c3cc(OC)c(OC)c(OC)c3)=NN2)cc1` (configuration not stated) and `COc1cc(C2CC(c3cccc(Br)c3)=NN2C(C)=O)cc(OC)c1OC` (configuration not stated) cannot be ordered by TGI: > 100 µM for the first, > 100 µM for the second.

System: SK-MEL-28
Assay: Growth inhibition of human SK-MEL-28 cells after 48 hrs by SRB assay
Assay type: functional
Details: SK-MEL-28, 48 h
Outline: as §1

With `COc1cc(C2CC(c3cccc(Br)c3)=NN2C(C)=O)cc(OC)c1OC` (configuration not stated) the GI50 was 0.794 µM.

Same assay, conditions: SK-MEL-28, 48 h, read-out: pTGI (converted)

Compound `COc1cc(C2CC(c3cccc(Br)c3)=NN2C(C)=O)cc(OC)c1OC` (configuration not stated) has a TGI of 63.1 µM.

System: CAKI-1
Assay: Growth inhibition of human Caki1 cells after 48 hrs by SRB assay
Assay type: functional
Details: CAKI-1, 48 h
Outline: as §1

`CCN(CC)c1ccc(C2CC(c3cc(OC)c(OC)c(OC)c3)=NN2)cc1` (configuration not stated) and `COc1cc(C2CC(c3cccc(Br)c3)=NN2C(C)=O)cc(OC)c1OC` (configuration not stated) are within 1.5-fold of each other in GI50: 0.2 µM for the first, 0.251 µM for the second.

Same assay, conditions: CAKI-1, 48 h, read-out: pTGI (converted)

Compared with `CCN(CC)c1ccc(C2CC(c3cc(OC)c(OC)c(OC)c3)=NN2)cc1` (configuration not stated), `COc1cc(C2CC(c3cccc(Br)c3)=NN2C(C)=O)cc(OC)c1OC` (configuration not stated) is 50-fold higher in TGI: 0.794 µM for the first, 39.8 µM for the second.

System: 786-0
Assay: Growth inhibition of human 786-0 cells after 48 hrs by SRB assay
Assay type: functional
Details: 786-0, 48 h
Outline: as §1

Compared with `CCN(CC)c1ccc(C2CC(c3cc(OC)c(OC)c(OC)c3)=NN2)cc1` (configuration not stated), `COc1cc(C2CC(c3cccc(Br)c3)=NN2C(C)=O)cc(OC)c1OC` (configuration not stated) is 5-fold higher in GI50: 0.158 µM for the first, 0.794 µM for the second.

Same assay, conditions: 786-0, 48 h, read-out: pTGI (converted)

Going from `CCN(CC)c1ccc(C2CC(c3cc(OC)c(OC)c(OC)c3)=NN2)cc1` (configuration not stated) to `COc1cc(C2CC(c3cccc(Br)c3)=NN2C(C)=O)cc(OC)c1OC` (configuration not stated), the TGI rises from 0.501 µM to > 100 µM.

System: NCI-H460
Assay: Cytotoxicity against human NCI-H460 cells after 72 hrs by SRB assay
Assay type: functional, cell-based
Details: NCI-H460, 72 h
Outline: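 NCI-H460 (ATCC) cells seeded in 96-well plates in growth medium. Scalar drug concentrations added 24 h after plating, then 72 h exposure. Surviving cells stained with sulforhodamine B, OD read at 570 nm. IC50 (50% growth inhibition) fitted from dose–response curves. Mean ± SE of at least three independent experiments.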

`CCN(CC)c1ccc(C2CC(c3cc(OC)c(OC)c(OC)c3)=NN2)cc1` (configuration not stated) and `COc1cc(C2CC(c3cccc(Br)c3)=NN2C(C)=O)cc(OC)c1OC` (configuration not stated) are within 1.5-fold of each other in IC50: 0.3 µM for the first, 0.35 µM for the second.

System: DU-145
Assay: Growth inhibition of human DU145 cells after 48 hrs by SRB assay
Assay type: functional
Details: DU-145, 48 h
Outline: as §1

`CCN(CC)c1ccc(C2CC(c3cc(OC)c(OC)c(OC)c3)=NN2)cc1` (configuration not stated) and `COc1cc(C2CC(c3cccc(Br)c3)=NN2C(C)=O)cc(OC)c1OC` (configuration not stated) are the same in GI50: 0.398 µM for the first, 0.398 µM for the second.

Same assay, conditions: DU-145, 48 h, read-out: pTGI (converted)

First: CCN(CC)c1ccc(C2CC(c3cc(OC)c(OC)c(OC)c3)=NN2)cc1 (configuration not stated)
Second: COc1cc(C2CC(c3cccc(Br)c3)=NN2C(C)=O)cc(OC)c1OC (configuration not stated)
The TGI of the first is 8-fold lower: 1.58 µM for the first, 12.6 µM for the second.

System: NCI-H522
Assay: Growth inhibition of human NCI-H522 cells after 48 hrs by SRB assay
Assay type: functional
Details: NCI-H522, 48 h
Outline: as §1

Compared with `CCN(CC)c1ccc(C2CC(c3cc(OC)c(OC)c(OC)c3)=NN2)cc1` (configuration not stated), `COc1cc(C2CC(c3cccc(Br)c3)=NN2C(C)=O)cc(OC)c1OC` (configuration not stated) is 1.6-fold higher in GI50: 0.251 µM for the first, 0.398 µM for the second.

Same assay, conditions: NCI-H522, 48 h, read-out: pTGI (converted)

In the case of `CCN(CC)c1ccc(C2CC(c3cc(OC)c(OC)c(OC)c3)=NN2)cc1` (configuration not stated), the TGI is reported as 2 µM.
